pIC50: −log10 of the molar value. Activity calls are given as the source filed them. The calls are words filed in the database; no cut-off is given here.
Tests used:
MCF7 [1] = test: Antiproliferative activity against human MCF7 cells incubated for 72 hrs by SRB assay; type: functional, cell-based; details: MCF7, 72 h
In short: (§1)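 Sulforhodamine B colorimetric read-out after 72 h drug exposure. Cells kept in DMEM with 10 % FBS and 1 % penicillin/streptomycin at 37 °C under 5 % CO₂, mycoplasma-checked, passaged under 6 months. Compounds given from DMSO stocks diluted in medium, final DMSO ≤ 0.1 % v/v, with DMSO-only parallel cultures as controls. IC50 reported as mean ± SD of three independent determinations, each run in duplicate.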

HCT-116 [2] = test: Antiproliferative activity against human HCT-116 cells incubated for 72 hrs by SRB assay; type: functional, cell-based; details: HCT-116, 72 h; in short: as §1
MCF7 [3] = test: Induction of morphological changes in human MCF7 cells assessed as formation of membrane blebbing incubated for 24 hrs by SEM analysis; type: functional, cell-based
HCT-116 [4] = test: Induction of apoptosis in human HCT-116 cells assessed as late apoptotic cells at 50 uM incubated for 12 hrs by Annexin V-FITC/PI staining based flow cytometry (reference value: 2.8 +/- 0.38 %); type: functional
HCT-116 [5] = test: Induction of morphological changes in human HCT-116 cells assessed as formation of membrane blebbing incubated for 24 hrs by SEM analysis; type: functional, cell-based
Homo sapiens [6] = species on record: Homo sapiens; test: Inhibition of human AKT assessed as residual activity at 50 uM relative to control
In short: (§2)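 Residual kinase activity determined with each compound at 5×10⁻⁶ and 5×10⁻⁵ M, in singlicate per kinase assay, expressed relative to uninhibited control.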

[7] = molecular target: Mitogen-activated protein kinase 8 (Homo sapiens) (UniProt P45983); test: Inhibition of human JNK1 assessed as residual activity at 50 uM relative to control; in short: as §2
[8] = molecular target: Epidermal growth factor receptor (Homo sapiens) (UniProt P00533); test: Inhibition of human EGFR assessed as residual activity at 5 uM relative to control; in short: as §2
[9] = molecular target: 5'-AMP-activated protein kinase catalytic subunit alpha-1 (Homo sapiens) (UniProt Q13131); test: Inhibition of human AMPK alpha-1 assessed as residual activity at 5 uM relative to control; in short: as §2
[10] = molecular target: Mitogen-activated protein kinase 1 (Homo sapiens) (UniProt P28482); test: Inhibition of human ERK2 assessed as residual activity at 5 uM relative to control; in short: as §2
MCF7 [11] = test: Cytotoxicity against human MCF7 cells at 50 uM incubated for 12 hrs by PI staining based flow cytometry relative to control; type: functional
Homo sapiens [12] = species on record: Homo sapiens; test: Inhibition of human AKT assessed as residual activity at 5 uM relative to control; in short: as §2
[13] = molecular target: T1, LKB1-STRAD-MO25 complex (Homo sapiens) (UniProt Q15831+Q7RTN6+Q9Y376); test: Inhibition of human LKB1/MO25/STRADalpha assessed as residual activity at 50 uM relative to control; type: protein-complex assay; in short: as §2
[14] = molecular target: Receptor tyrosine-protein kinase erbB-2 (Homo sapiens) (UniProt P04626); test: Inhibition of human HER2 assessed as residual activity at 50 uM relative to control; in short: as §2
MCF7 [15] = test: Induction of apoptosis in human MCF7 cells assessed as necrotic cells at 50 uM incubated for 12 hrs by Annexin V-FITC/PI staining based flow cytometry (reference value: 0.56 +/- 0.04 %); type: functional
MCF7 [16] = test: Induction of morphological changes in human MCF7 cells assessed as formation of large pores in cell membrane incubated for 12 hrs by SEM analysis
HCT-116 [17] = test: Induction of morphological changes in human HCT-116 cells assessed as formation of vesicular bodies incubated for 24 hrs by SEM analysis; type: functional, cell-based
HCT-116 [18] = test: Induction of cell cycle arrest in human HCT-116 cells assessed as accumulation of cells at S phase at 50 uM incubated for 12 hrs by PI staining based flow cytometry (reference value: 18.7 +/- 0.5 %); type: functional
[19] = molecular target: Mitogen-activated protein kinase 1 (Homo sapiens) (UniProt P28482); test: Inhibition of human ERK2 assessed as residual activity at 50 uM relative to control; in short: as §2
MCF7 [20] = test: Induction of morphological changes in human MCF7 cells assessed as formation of round vesicular bodies incubated for 24 hrs by SEM analysis; type: functional, cell-based
HCT-116 [21] = test: Induction of apoptosis in human HCT-116 cells assessed as necrotic cells at 50 uM incubated for 12 hrs by Annexin V-FITC/PI staining based flow cytometry (reference value: 3.5 +/- 0.66 %); type: functional
MCF7 [22] = test: Induction of apoptosis in human MCF7 cells assessed as late apoptotic cells at 50 uM incubated for 12 hrs by Annexin V-FITC/PI staining based flow cytometry (reference value: 0.26 +/- 0.09 %); type: functional
HCT-116 [23] = test: Induction of cell cycle arrest in human HCT-116 cells assessed as accumulation of cells at G2/M phase at 50 uM incubated for 12 hrs by PI staining based flow cytometry (reference value: 8.3 +/- 0.74 %); type: functional
[24] = molecular target: Mitogen-activated protein kinase 14 (Homo sapiens) (UniProt Q16539); test: Inhibition of human P38-alpha assessed as residual activity at 5 uM relative to control; in short: as §2
[25] = molecular target: Receptor tyrosine-protein kinase erbB-2 (Homo sapiens) (UniProt P04626); test: Inhibition of human HER2 assessed as residual activity at 5 uM relative to control; in short: as §2
[26] = molecular target: Epidermal growth factor receptor (Homo sapiens) (UniProt P00533); test: Inhibition of human EGFR assessed as residual activity at 50 uM relative to control; in short: as §2
[27] = molecular target: Mitogen-activated protein kinase 14 (Homo sapiens) (UniProt Q16539); test: Inhibition of human P38-alpha assessed as residual activity at 50 uM relative to control; in short: as §2
HCT-116 [28] = test: Induction of morphological changes in human HCT-116 cells assessed as pore formation in cell membrane incubated for 24 hrs by SEM analysis; type: functional, cell-based
HCT-116 [29] = test: Induction of morphological changes in human HCT-116 cells assessed as multiple cellular remnants formation incubated for 24 hrs by SEM analysis; type: functional, cell-based
HCT-116 [30] = test: Induction of morphological changes in human HCT-116 cells assessed as flattening of cellular structure incubated for 24 hrs by SEM analysis; type: functional, cell-based
[31] = molecular target: T1, LKB1-STRAD-MO25 complex (Homo sapiens); test: Inhibition of human LKB1/MO25/STRADalpha assessed as residual activity at 5 uM relative to control; type: protein-complex assay; in short: as §2
[32] = molecular target: 5'-AMP-activated protein kinase catalytic subunit alpha-1 (Homo sapiens) (UniProt Q13131); test: Inhibition of human AMPK alpha-1 assessed as residual activity at 50 uM relative to control; in short: as §2
[33] = molecular target: Mitogen-activated protein kinase 8 (Homo sapiens) (UniProt P45983); test: Inhibition of human JNK1 assessed as residual activity at 5 uM relative to control; in short: as §2
MCF7 [34] = test: Induction of apoptosis in human MCF7 cells assessed as early apoptotic cells at 50 uM incubated for 12 hrs by Annexin V-FITC/PI staining based flow cytometry (reference value: 0.33 +/- 0.12 %); type: functional
MCF7 [35] = test: Antiproliferative activity against human MCF7 cells incubated for 5 days by PrestoBlue assay; type: functional, cell-based; details: MCF7, 120 h
HCT-116 [36] = test: Antiproliferative activity against human HCT-116 cells incubated for 5 days by PrestoBlue assay; type: functional, cell-based; details: HCT-116, 120 h

5'-AMP-activated protein kinase catalytic subunit alpha-1 (Homo sapiens), sequence (Q13131 whole entry, looked up): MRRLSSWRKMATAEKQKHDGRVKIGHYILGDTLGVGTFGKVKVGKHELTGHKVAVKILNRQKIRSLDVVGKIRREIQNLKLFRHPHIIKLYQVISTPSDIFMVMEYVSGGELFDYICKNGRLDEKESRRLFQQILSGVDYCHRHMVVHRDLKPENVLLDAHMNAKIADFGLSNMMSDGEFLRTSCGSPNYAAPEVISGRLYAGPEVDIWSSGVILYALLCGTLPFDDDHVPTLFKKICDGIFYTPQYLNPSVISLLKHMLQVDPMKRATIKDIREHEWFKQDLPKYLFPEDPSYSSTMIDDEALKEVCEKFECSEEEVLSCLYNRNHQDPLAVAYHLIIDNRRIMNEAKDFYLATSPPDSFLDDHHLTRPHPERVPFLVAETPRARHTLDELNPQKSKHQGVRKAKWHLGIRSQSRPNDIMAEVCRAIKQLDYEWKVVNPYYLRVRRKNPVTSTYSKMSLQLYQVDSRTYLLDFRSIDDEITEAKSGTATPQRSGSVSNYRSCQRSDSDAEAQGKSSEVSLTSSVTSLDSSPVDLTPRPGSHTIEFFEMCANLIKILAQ
Epidermal growth factor receptor (Homo sapiens), sequence (P00533 whole entry): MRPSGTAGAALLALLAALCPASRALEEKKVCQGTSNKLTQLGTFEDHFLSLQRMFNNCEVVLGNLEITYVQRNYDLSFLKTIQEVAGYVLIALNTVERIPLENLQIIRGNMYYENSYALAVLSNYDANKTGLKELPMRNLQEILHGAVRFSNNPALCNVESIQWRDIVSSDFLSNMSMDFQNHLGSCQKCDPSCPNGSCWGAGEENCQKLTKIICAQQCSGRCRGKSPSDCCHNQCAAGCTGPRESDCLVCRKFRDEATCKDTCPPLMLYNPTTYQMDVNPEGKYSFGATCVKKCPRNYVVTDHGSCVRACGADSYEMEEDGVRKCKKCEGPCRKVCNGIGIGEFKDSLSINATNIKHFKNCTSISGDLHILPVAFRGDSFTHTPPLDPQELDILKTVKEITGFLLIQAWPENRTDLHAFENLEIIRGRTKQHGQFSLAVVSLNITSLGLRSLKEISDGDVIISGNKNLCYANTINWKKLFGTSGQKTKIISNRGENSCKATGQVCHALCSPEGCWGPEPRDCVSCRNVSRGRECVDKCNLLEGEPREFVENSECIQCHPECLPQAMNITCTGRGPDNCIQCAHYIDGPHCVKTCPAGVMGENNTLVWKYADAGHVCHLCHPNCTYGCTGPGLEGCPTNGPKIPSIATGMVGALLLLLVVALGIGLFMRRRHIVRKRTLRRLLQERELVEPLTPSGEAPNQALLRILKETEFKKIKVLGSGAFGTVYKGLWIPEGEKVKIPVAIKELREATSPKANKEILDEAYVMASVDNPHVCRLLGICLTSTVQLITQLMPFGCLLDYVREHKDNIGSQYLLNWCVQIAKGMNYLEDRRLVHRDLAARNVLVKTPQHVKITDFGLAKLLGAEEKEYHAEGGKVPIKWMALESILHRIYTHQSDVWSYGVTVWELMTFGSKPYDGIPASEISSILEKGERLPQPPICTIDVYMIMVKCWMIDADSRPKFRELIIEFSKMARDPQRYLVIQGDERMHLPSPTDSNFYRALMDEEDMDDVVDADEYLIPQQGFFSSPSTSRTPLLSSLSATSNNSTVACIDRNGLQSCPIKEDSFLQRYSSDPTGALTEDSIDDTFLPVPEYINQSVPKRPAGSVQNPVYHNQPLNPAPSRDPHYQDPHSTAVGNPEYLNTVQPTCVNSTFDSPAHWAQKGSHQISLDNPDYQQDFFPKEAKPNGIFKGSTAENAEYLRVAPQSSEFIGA
Mitogen-activated protein kinase 1 (Homo sapiens), sequence (P28482 whole entry): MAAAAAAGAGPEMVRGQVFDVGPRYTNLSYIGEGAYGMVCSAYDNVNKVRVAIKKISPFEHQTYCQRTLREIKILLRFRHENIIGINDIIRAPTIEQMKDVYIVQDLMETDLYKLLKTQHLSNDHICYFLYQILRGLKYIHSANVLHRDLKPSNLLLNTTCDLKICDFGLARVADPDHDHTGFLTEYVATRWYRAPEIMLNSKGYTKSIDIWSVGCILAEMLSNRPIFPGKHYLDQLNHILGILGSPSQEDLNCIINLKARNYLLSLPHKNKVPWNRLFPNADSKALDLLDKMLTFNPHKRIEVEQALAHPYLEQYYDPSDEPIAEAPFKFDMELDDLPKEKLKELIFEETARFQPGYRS
Receptor tyrosine-protein kinase erbB-2 (Homo sapiens), sequence (P04626 whole entry): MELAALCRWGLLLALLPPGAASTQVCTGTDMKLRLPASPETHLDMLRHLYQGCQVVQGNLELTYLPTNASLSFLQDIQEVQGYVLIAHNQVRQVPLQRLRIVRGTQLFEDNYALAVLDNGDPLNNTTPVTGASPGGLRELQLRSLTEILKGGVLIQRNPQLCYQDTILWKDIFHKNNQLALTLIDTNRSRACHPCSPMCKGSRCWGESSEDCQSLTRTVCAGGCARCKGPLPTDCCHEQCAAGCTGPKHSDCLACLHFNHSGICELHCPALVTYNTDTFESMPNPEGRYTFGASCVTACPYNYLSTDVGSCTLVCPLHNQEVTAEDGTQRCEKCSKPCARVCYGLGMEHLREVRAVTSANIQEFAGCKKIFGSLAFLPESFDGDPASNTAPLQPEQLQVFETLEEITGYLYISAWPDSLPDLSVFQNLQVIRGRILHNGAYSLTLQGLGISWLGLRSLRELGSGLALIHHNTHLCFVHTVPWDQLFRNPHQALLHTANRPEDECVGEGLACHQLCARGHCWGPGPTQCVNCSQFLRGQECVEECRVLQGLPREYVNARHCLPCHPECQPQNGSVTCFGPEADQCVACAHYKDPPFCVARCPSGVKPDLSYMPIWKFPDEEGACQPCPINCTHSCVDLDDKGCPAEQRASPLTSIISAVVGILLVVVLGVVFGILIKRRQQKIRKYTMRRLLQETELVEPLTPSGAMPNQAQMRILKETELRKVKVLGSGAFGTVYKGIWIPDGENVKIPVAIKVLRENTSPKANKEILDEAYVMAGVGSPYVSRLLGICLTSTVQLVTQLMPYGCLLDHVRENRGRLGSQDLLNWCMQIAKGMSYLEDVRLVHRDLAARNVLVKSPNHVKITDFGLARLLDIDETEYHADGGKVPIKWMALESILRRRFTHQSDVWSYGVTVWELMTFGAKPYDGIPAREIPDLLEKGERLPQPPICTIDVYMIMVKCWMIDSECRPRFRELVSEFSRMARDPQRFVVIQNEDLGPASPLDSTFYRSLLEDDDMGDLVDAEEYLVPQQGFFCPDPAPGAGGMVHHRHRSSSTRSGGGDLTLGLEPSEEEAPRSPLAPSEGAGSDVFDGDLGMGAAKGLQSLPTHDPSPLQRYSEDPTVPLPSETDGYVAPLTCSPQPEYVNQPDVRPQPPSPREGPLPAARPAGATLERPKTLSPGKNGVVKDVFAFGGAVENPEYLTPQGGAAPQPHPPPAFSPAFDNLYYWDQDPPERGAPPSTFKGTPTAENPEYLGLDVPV
Mitogen-activated protein kinase 14 (Homo sapiens), sequence (Q16539 whole entry): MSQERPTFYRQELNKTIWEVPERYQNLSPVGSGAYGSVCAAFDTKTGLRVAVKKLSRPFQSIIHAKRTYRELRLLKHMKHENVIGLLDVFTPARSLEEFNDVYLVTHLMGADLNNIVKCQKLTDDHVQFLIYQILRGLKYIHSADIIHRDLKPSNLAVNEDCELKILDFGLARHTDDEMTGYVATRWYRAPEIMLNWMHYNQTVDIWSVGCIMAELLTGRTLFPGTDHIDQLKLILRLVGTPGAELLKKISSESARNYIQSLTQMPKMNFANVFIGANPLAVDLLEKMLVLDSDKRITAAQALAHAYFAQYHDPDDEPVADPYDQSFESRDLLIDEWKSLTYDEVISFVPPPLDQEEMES
Mitogen-activated protein kinase 8 (Homo sapiens), sequence (P45983 whole entry): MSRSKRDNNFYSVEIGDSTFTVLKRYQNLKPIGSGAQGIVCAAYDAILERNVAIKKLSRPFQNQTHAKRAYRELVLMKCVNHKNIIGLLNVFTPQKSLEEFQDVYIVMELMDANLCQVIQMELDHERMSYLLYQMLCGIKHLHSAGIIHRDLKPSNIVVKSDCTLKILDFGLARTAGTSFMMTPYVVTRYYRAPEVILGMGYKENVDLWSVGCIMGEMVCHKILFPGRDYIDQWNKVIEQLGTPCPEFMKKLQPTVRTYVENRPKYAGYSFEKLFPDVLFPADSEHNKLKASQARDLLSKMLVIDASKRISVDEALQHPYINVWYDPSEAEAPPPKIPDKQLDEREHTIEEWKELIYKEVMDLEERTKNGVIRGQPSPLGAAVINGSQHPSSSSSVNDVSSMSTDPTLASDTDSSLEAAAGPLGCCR

Row | pIC50 (MCF7 [1]) | pIC50 (HCT-116 [2]) | Activity (Homo sapiens [6]) | Activity [7] | Activity [8] | Activity [9] | Activity [10] | Activity (Homo sapiens [12]) | Activity [13] | Activity [14] | Activity [19] | Activity [24] | Activity [25] | Activity [26] | Activity [27] | Activity [31] | Activity [32] | Activity [33] | Structure (SMILES) | also measured
1 | 4.84 | 4.81 | – | – | – | – | – | – | – | – | – | – | – | – | – | – | – | – | Cc1ccc(S(=O)(=O)N2CC(CCn3cnc4c(Cl)ncnc43)Oc3ccc(Br)cc32)cc1 (stereo not drawn) | –
2 | 5.49 | 5.12 | 139% | 67% | 74% | 87% | 93% | 103% | 100% | 67% | 94% | 72% | 76% | 57% | 77% | 84% | 89% | 78% | Cc1ccc(S(=O)(=O)N2CC(CCn3cnc4c(Cl)nc(Cl)nc43)Oc3cc(Cl)ccc32)cc1 (stereo not drawn) | Activity (MCF7 [3]): Active; Activity (HCT-116 [4]): 49.5%; Activity (HCT-116 [5]): Active; Activity (MCF7 [11]): 100%; Activity (MCF7 [15]): 0.83%; Activity (MCF7 [16]): Active; Activity (HCT-116 [17]): Active; Activity (HCT-116 [18]): 49.2%; Activity (MCF7 [20]): Active; Activity (HCT-116 [21]): 28.4%; Activity (MCF7 [22]): 87.3%; Activity (HCT-116 [23]): 6.67%; Activity (HCT-116 [28]): Active; Activity (HCT-116 [29]): Active; Activity (HCT-116 [30]): Active; Activity (MCF7 [34]): 7.9%
3 | – | – | – | – | – | – | – | – | – | – | – | – | – | – | – | – | – | – | Cc1ccc(S(=O)(=O)N2CC(CCn3cnc4c(Cl)nc(Cl)nc43)Oc3ccccc32)cc1 (stereo not drawn) | pIC50 (MCF7 [35]): 4.89; pIC50 (HCT-116 [36]): 5.15
4 | 5.40 | 5.03 | 106% | 52% | 97% | 90% | 81% | 89% | 131% | 55% | 74% | 93% | 99% | 67% | 70% | 95% | 86% | 84% | Cc1ccc(S(=O)(=O)N2CC(CCn3cnc4c(Br)ncnc43)Oc3ccc(C)cc32)cc1 (stereo not drawn) | –
5 | 4.69 | 4.63 | – | – | – | – | – | – | – | – | – | – | – | – | – | – | – | – | Cc1ccc(S(=O)(=O)N2CC(CCn3cnc4c(C(F)(F)F)ncnc43)Oc3ccc(Br)cc32)cc1 (stereo not drawn) | –
6 | 5.64 | 5.35 | 104% | 56% | 96% | 93% | 88% | 88% | 89% | 50% | 73% | 112% | 90% | 62% | 82% | 88% | 75% | 96% | Cc1ccc(S(=O)(=O)N2CC(CCn3cnc4c(Cl)nc(Cl)nc43)Oc3ccc(C)cc32)cc1 (stereo not drawn) | Activity (MCF7 [3]): Active; Activity (HCT-116 [4]): 26.5%; Activity (HCT-116 [5]): Active; Activity (MCF7 [11]): 100%; Activity (MCF7 [15]): 2.1%; Activity (MCF7 [16]): Active; Activity (HCT-116 [17]): Active; Activity (HCT-116 [18]): 51.25%; Activity (MCF7 [20]): Active; Activity (HCT-116 [21]): 36.3%; Activity (MCF7 [22]): 77.8%; Activity (HCT-116 [23]): 5.3%; Activity (HCT-116 [29]): Active; Activity (HCT-116 [30]): Active; Activity (MCF7 [34]): 9.3%
7 | 4.51 | 5.33 | – | – | – | – | – | – | – | – | – | – | – | – | – | – | – | – | Cc1ccc(S(=O)(=O)N2CC(CCn3cnc4c(C(F)(F)F)ncnc43)Oc3ccc(C)cc32)cc1 (stereo not drawn) | –

Source: ChEMBL document CHEMBL6071131, “New substituted benzoxazine derivatives as potent inducers of membrane permeability and cell death” (Bioorg Med Chem, 2024)
